Laboratory results: the M2OR odorant receptor database

Target: T1, OR1A1 (Homo sapiens) (UniProt Q9P1Q5)
T1 sequence (whole entry): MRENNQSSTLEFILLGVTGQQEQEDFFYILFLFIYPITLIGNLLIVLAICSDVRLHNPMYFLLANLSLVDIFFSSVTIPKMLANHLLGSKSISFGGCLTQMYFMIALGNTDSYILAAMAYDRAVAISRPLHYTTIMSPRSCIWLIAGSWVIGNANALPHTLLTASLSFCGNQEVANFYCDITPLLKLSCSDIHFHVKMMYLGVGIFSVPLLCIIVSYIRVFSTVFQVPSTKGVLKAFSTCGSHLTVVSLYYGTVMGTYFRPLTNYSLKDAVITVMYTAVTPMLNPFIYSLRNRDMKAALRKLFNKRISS
Conditions: stereoisomer not certain
In short: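 Values were gathered from published papers (main text and supplementary material), with extra details requested from the original authors when needed, and checked for typos and inconsistencies. Each receptor–molecule pair is called responsive (active) if the original authors judged the measured signal statistically different from baseline, and non-responsive (inactive) otherwise. Assay methods varied by source, often transient mammalian cell-line luciferase assays. Recorded details include cell line, G-protein, co-transfected protein and tags.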

Compound | odorant receptor agonist call
CCO | inactive
CCCSSCCC | inactive
CC=O | inactive
CSCCC=O | inactive
C=CC(O)CCCCC (configuration not stated) | active
CCCCC(C)=O | inactive
CC1CCC(C(C)C)C(=O)C1 (configuration not stated) | active
COc1ccc2ccc(=O)oc2c1 | inactive
CCc1cccc(O)c1 | inactive
O=C1CCOc2ccccc21 | active
CCC(C)COC(C)=O (configuration not stated) | inactive
CC(=O)OCC=Cc1ccccc1 | inactive
CCCC(=O)C(C)=O | inactive
CCC(=O)C(C)S (configuration not stated) | inactive
COC1=C(C)OC(C)C1=O (configuration not stated) | inactive
CCCCC(=O)O | inactive
O=C([O-])CCCCC(=O)[O-].[H+].[H+] | inactive
c1cnc2c(c1)ccc1cccnc12 | inactive
C=C(C)C1CC=C(C)C(O)C1 (configuration not stated) | active

Compound | odorant receptor agonist call
CCCCOC=O | inactive
Cc1occc1S | inactive
CCCC(C)=O | inactive
CC(C)=CCCC(C)CCO (configuration not stated) | active
CCC=CCCC=O | inactive
CCCCC(=O)CC(C)=O | active
CCOC(=O)C1CCCCC1 | active
OCCc1ccccc1 | inactive
CCCCC(=O)C(C)=O | inactive
CC(=O)CCc1ccc(O)cc1 | inactive
C=C1CCC2CC1C2(C)C (configuration not stated) | inactive
C=C1CCC2(C(C)C)CC12 (configuration not stated) | inactive
O=C(O)C=Cc1ccc(O)cc1 | inactive
CCCCCCCC1CCC(=O)O1 (configuration not stated) | inactive
CCCCCC(C)O (configuration not stated) | inactive
CCC(C)C(=O)OC (configuration not stated) | inactive
CCCC=CC=O | inactive
C=C(C)C1CC=C(C)C(OC(C)=O)C1 (configuration not stated) | inactive
